Each block holds one molecule with its values, some of them ahead of it.
Key:
[1] = Antiproliferative activity against human HCT116 cells after 24 to 72 hrs by SRB assay; format: functional, cell-based; conditions: HCT-116
Outline: (§1)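 Cells grown in 96-well plates (RPMI 1640; MRC-5 in MEM, 10% FBS, antibiotics) with compound […]; fixed in 10% TCA 30 min at 4 °C, stained 0.4% SRB in 1% acetic acid 1 h, dye dissolved in 10 mM Tris pH 10.0, A515 read; viability as % of solvent control, IC50 by nonlinear regression; mean of three independent experiments.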

[2] = Antiproliferative activity against human HCT116 cells assessed as cell viability after 24 hrs by SRB assay; format: functional, cell-based; conditions: HCT-116, 24 h
Outline: (§2)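 HCT116 cells in 96-well plates exposed 24, 48 or 72 h; TCA fixation, 0.4% SRB staining, dye solubilised in 10 mM Tris pH 10.0, absorbance at 515 nm; viability relative to solvent-treated control.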

[3] = Antiproliferative activity against p53-null human HCT116 cells assessed as cell viability after 72 hrs by SRB assay; format: functional, cell-based; conditions: HCT-116, 72 h
Outline: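 p53 wild-type and p53-null HCT116 cells in 96-well plates treated 72 h; SRB assay (TCA fix, SRB stain, Tris pH 10.0 solubilisation, A515); viability vs solvent control, IC50 by nonlinear regression.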

MRC5 = assay: Cytotoxicity against human MRC5 cells after 24 to 72 hrs by SRB assay; format: cell-based; outline: as §1
K562 = assay: Antiproliferative activity against human K562 cells after 24 to 72 hrs by SRB assay; format: functional, cell-based; outline: as §1
CAKI-1 = assay: Antiproliferative activity against human CAKI-1 cells after 24 to 72 hrs by SRB assay; format: functional, cell-based; outline: as §1
[4] = Antiproliferative activity against human HCT116 cells assessed as cell viability after 72 hrs by SRB assay; format: functional, cell-based; conditions: HCT-116, 72 h; outline: as §2
[5] = Antiproliferative activity against human HCT116 cells assessed as cell viability after 48 hrs by SRB assay; format: functional, cell-based; conditions: HCT-116, 48 h; outline: as §2
A549 = assay: Antiproliferative activity against human A549 cells after 24 to 72 hrs by SRB assay; format: functional, cell-based; outline: as §1
HCT-116 [6] = assay: Induction of reactive oxygen species in human HCT116 cells at 1 mM after 48 hrs by DCFH-DA staining-based flow cytometric analysis (reference value: 5.1%); format: functional
Outline: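 HCT116 cells seeded overnight, then exposed to test compounds, alone or with NAC, for 48 h in complete medium. Loaded with 20 μM DCFH-DA for 30 min; intracellular ROS in 20 000 cells per group read by flow cytometry as histograms.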

HCT-116 [7] = assay: Induction of apoptosis in human HCT116 cells assessed as viable cells at 1 mM after 48 hrs by annexin V-FITC/propidium iodide staining-based flow cytometric analysis (reference value: 87.4%); format: functional; conditions: HCT-116, 48 h, read-out: Activity
HCT-116 [8] = assay: Induction of apoptosis in human HCT116 cells assessed as late apoptotic cells at 1 mM after 48 hrs by annexin V-FITC/propidium iodide staining-based flow cytometric analysis (reference value: 7.2%); format: functional
HCT-116 [9] = assay: Induction of apoptosis in human HCT116 cells assessed as early apoptotic cells at 1 mM after 48 hrs by annexin V-FITC/propidium iodide staining-based flow cytometric analysis (reference value: 1.1%); format: functional
HCT-116 [10] = assay: Induction of apoptosis in human HCT116 cells assessed as dead cells at 1 mM after 48 hrs by annexin V-FITC/propidium iodide staining-based flow cytometric analysis (reference value: 4.2%); format: functional
SW480 = assay: Antiproliferative activity against human SW480 cells after 24 to 72 hrs by SRB assay; format: functional, cell-based; outline: as §1
[11] = Antitumor activity against human HCT116 cells xenografted in nude mouse assessed as tumor growth inhibition at 10 mg/kg, ip administered once per week measured on day 41; format: functional; conditions: HCT-116, ip, 984 h, read-out: TGI
Outline: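 Nude mice given 2 × 10^6 HCT116 cells subcutaneously in flank; at ~120 mm3 randomised, six per group; ip dosing in 200 μL, test agent 5 or 10 mg/kg three times weekly, irinotecan 10 mg/kg once weekly; tumour volume measured twice weekly to day 41; body weight tracked for toxicity.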

RKO = assay: Antiproliferative activity against human RKO cells after 24 to 72 hrs by SRB assay; format: functional, cell-based; outline: as §1
[12] = Antiproliferative activity against human HCT15 cells after 24 to 72 hrs by SRB assay; format: functional, cell-based; conditions: HCT-15; outline: as §1

IC50 (K562): 6.7 µM
IC50 (A549): 0.8 µM
Structure (SMILES): COc1cc([C@@H]2c3cc4c(cc3[C@@H](O[C@@H]3O[C@@H]5CO[C@@H](C)O[C@H]5[C@H](O)[C@H]3O)[C@H]3COC(=O)[C@H]23)OCO4)cc(OC)c1O [ETOPOSIDE]
IC50 [1]: 3.3 µM
IC50 [2]: > 20 µM
IC50 [3]: 3.1 µM
IC50 (MRC5): > 20 µM
IC50 (CAKI-1): 1.1 µM
IC50 [4]: 0.3 µM
IC50 [5]: 2.3 µM

Structure (SMILES): CC(=O)N[C@@H](CS)C(=O)O [ACETYLCYSTEINE]
Activity (HCT-116 [6]): 6%
viability at 1000 µM (HCT-116 [7]): 85.6%
Activity (HCT-116 [8]): 8.5%
Activity (HCT-116 [9]): 1.1%
Activity (HCT-116 [10]): 4.9%

Structure (SMILES): O=C/C=C/c1ccc2c(c1)[C@@H](CO)[C@H](c1ccc(O)c(O)c1)O2
IC50 [1]: 10.4 µM

Structure (SMILES): CC(=O)/C=C/C=C/c1ccc2c(c1)O[C@@H](CO)[C@H](c1ccc(O)c(O)c1)O2
IC50 [1]: > 100 µM

Structure (SMILES): O=C/C=C/c1ccc2c(c1)O[C@@H](CO)[C@H](c1ccc3c(c1)O[C@@H](CO)[C@H](c1ccc(O)c(O)c1)O3)O2
IC50 [1]: 10.9 µM

Structure (SMILES): COc1ccc([C@@H]2Oc3ccc(/C=C/C=O)cc3O[C@H]2COC(C)=O)cc1OC
IC50 [1]: 5.6 µM

Structure (SMILES): COc1ccc([C@@H]2Oc3ccc(/C=C/C=O)cc3O[C@H]2CO)cc1OC
IC50 [1]: 4 µM

IC50 (SW480): 12.3 µM
Structure (SMILES): CCc1c2c(nc3ccc(OC(=O)N4CCC(N5CCCCC5)CC4)cc13)-c1cc3c(c(=O)n1C2)COC(=O)[C@]3(O)CC [IRINOTECAN]
IC50 [1]: 2 µM
inhibition in vivo at 10 mg/kg [11]: 68.6%
IC50 (RKO): 6.2 µM
IC50 [12]: 8.5 µM

Structure (SMILES): COc1ccc([C@@H]2Oc3ccc(C=O)cc3O[C@H]2CO)cc1OC
IC50 [1]: > 100 µM
